Screens: PubChem, several laboratories
Rows were chosen to be rich in hits. Some 2.3% of all compounds tested hit in one or more screens of this group.
HGIII-sPLA2 inh – Blocks human group III sPLA2 activity. inhibition, % at 12.2 µM. 370,000 tested, 0.56% active. Q9NZ20. AID 743126. QFRET BODIPY PC-A2 liposome hydrolysis, fluorescence;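 active = inhibition above mean plus 3 SD of compounds lying within the high and low control bounds, cut at about 19% in these data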
Calb FLC – C. albicans growth modulation with fluconazole | C. albicans CaCi-2 + fluconazole, Alamar Blue growth, 48 h | growth inhibition, % (no concentration beside the values) | AID 1979 | 300,000 tested, 0.57% active;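 active = growth inhibition above about 58% in most replicates, limit read from the data, passing the limit was not always enough; inconclusive = exactly half the replicates above a set limit; inactive = most replicates below a set limit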;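 note: all wells also contain fluconazole at 8 µg/ml as a sub-toxic cotreatment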
SKKanGAS inh – SKKanGAS growth inhibition; S. pyogenes SKKanGAS, kanamycin growth, BacTiter-Glo, 6 h; inhibition, % at 7.5 µM; 300,000 tested, 1.3% active;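 active = mean replicate score, as percent of positive control median, at least 50; inconclusive = mean below 50 but one replicate at or above 50; inactive = mean and every replicate below 50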;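 note: strain carries kanamycin resistance gene driven by streptokinase promoter and grows in 40 µg/ml kanamycin; loss of luminescence reflects streptokinase promoter inhibition or plain growth inhibition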
ASAP1 inh – blocks human ASAP1-stimulated Arf1 GTP hydrolysis. inhibition, % at 16.5 µM. AID 624377. 360,000 tested, 0.19% active. GDP FP detection. Q9ULH1; in the data active = inhibition above about 25%
Target sequence (Q9ULH1 325-724 limits assumed): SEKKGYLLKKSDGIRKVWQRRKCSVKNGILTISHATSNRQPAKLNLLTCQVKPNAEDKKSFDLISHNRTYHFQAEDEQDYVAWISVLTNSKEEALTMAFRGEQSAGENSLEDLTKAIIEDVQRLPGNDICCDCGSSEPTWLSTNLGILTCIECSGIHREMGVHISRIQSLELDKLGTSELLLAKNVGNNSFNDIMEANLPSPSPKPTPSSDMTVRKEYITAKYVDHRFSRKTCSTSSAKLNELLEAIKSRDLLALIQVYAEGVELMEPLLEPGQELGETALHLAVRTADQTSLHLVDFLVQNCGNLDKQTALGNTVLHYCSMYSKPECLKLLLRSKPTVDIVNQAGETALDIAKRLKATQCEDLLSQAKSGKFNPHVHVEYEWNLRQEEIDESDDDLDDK
ARFGAP1 inh – inhibits rat ARF GTPase activating protein 1 | 360,000 tested, 0.26% active | inhibition, % at 16.5 µM | Arfgap1-stimulated ARF1 GTP hydrolysis, GDP FP detection;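 active = inhibition above a per-plate limit, mean inhibition of low control wells plus 3 SD, cut at about 25% in these data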
Target sequence (Q62848 1-136 limits assumed): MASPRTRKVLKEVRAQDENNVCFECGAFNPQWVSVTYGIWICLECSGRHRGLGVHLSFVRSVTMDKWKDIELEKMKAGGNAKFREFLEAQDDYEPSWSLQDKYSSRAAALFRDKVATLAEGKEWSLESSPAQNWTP
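Assay system: purified rat His6-Arfgap1 residues 1-136 (GAP domain); Reagent: human Δ17 ARF1 bound to GTP; Dosing: 16.5 µM single point, 1.26% DMSO; Times: GTP hydrolysis reaction 2 h at 25 °C; Signal: FP, GDP Alexa 633 tracer displaced from anti-GDP antibody, 620/688 nm; Measure: % inhibition from polarization.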
Large screens that a line does not name were inactive.

COc1cccc(CNS(=O)(=O)c2cc(Br)ccc2Br)c1OC	none (no result: Calb FLC, SKKanGAS inh)
CC1=C(C(=O)O)N2C(=O)C(NC(=O)c3ccn(C)n3)C2SC1 (centres undefined)	none
COc1cccc(CNC(=O)[C@H]2CCCN2C(=O)[C@H]2CCCN2C(=O)c2ccc(OC(F)(F)F)cc2)c1	none (no result: Calb FLC, SKKanGAS inh)
CNC(=S)NNC(=O)COc1ccccc1C	none
Cc1ccc([C@H]2C[C@@H](O)[C@H](n3cc(-c4ccc(F)cc4)nn3)CN2Cc2cccs2)cc1	none (no result: Calb FLC, SKKanGAS inh)
CCc1ccc(OCC(=O)NNC(=S)NC(=O)C2CC2)c(Br)c1	Calb FLC 107.1 (no result: SKKanGAS inh)
CNC(=S)NNC(=O)Cc1ccc(OC)cc1	none
S=C(Nc1ccc(Cl)cc1)Nc1ccc2c(c1)OCCO2	Calb FLC 81 (no result: SKKanGAS inh)
COc1ccccc1C(=O)NNC(=S)NC(=O)c1ccco1	SKKanGAS inh 65.4
CC(/C=C1\SC(=Nc2cccnc2)NC1=O)=C\c1ccccc1	SKKanGAS inh 56.1
Oc1c(Br)cc(Br)c(/C=N/n2c(-c3ccccc3)n[nH]c2=S)c1Br	Calb FLC 78.9
COC(=O)c1cc(-c2cccc(OC)c2)c2c(=O)[nH]c(=O)n(C)c2n1	SKKanGAS inh 62.3 (no result: Calb FLC)
C[C@H]1CN(c2ccc(N3CCN(C(=O)OC(C)(C)C)C[C@@H]3C)cc2C#N)CCN1Cc1ccccc1	none (no result: Calb FLC, SKKanGAS inh)
Cc1sc2nc(C(C)C)nc(SCC(=O)N3c4ccccc4CC3C)c2c1C (centres undefined)	none
CC1C(=O)C(C)C(c2ccc3c(c2)OCO3)NC1c1ccc2c(c1)OCO2 (centres undefined)	none
O=C(NNC(=O)c1cc(-c2ccncc2)nc2ccccc12)c1ccccc1O	Calb FLC 85.5
CNC(=O)c1c(NC(=O)c2ccc(N3C(=O)CCC3=O)cc2)sc2c1CCCC2	none
CCOC(=O)c1ccccc1OCc1cc(/C=N/n2cnnc2)ccc1OC	Calb FLC 102.2
CCc1nc2c(cnn2-c2ccc(Cl)cc2)c(=O)n1-c1ccc(OC)cc1	SKKanGAS inh 52
CCOC(=O)C1(C)CCCN(C(=O)c2ccc(-c3ccccc3)cc2)C1 (centres undefined)	none (no result: Calb FLC, SKKanGAS inh)
COc1ccc(/C=C2\N=C(SC)NC2=O)cc1	Calb FLC 90
C[C@H]1[C@@H](NC(=O)C2CCC2)CC[C@@]23CCCN2C(=O)CCC[C@@H]13	none (no result: Calb FLC, SKKanGAS inh, ASAP1 inh, ARFGAP1 inh)
O=C(Nc1ccccc1N1CCOCC1)c1cc(F)cc(F)c1	Calb FLC 97
COc1ccc(CNCC(O)(c2ccc(Cl)cc2)c2ccc(Cl)cc2)cc1	SKKanGAS inh 59
CCN1CCN(C(c2ccc(C(F)(F)F)cc2)c2ccc3cccnc3c2O)CC1 (centres undefined)	SKKanGAS inh 100
COc1cc(C(=O)NC(=S)Nc2ccc(Cc3ccncc3)cc2)cc(OC)c1OC	SKKanGAS inh 51
COc1ccc(-c2nnc(Nc3nc4c(OC)cccc4s3)o2)c(OC)c1	Calb FLC 101
CCOc1c(OC(C)=O)ccc(/C=C/c2ccc3cccc(OC)c3n2)c1[N+](=O)[O-]	none
COC(=O)[C@]12C[C@H](CC(=O)N3CCOCC3)C(=O)N(Cc3ccc4c(c3)OCO4)C1=C[C@H](C(C)(C)C)O[C@@H]2C	none (no result: Calb FLC, SKKanGAS inh)
Cc1ccc(S(=O)(=O)C(C#N)c2nc3ccccc3nc2N2CCN(C)CC2)cc1C (centres undefined)	Calb FLC 83
COc1ccc(/C=N\NC(=O)c2cc(O)c(O)c(O)c2)cc1CN1CCN(c2ccc(F)cc2)CC1	Calb FLC 98.6
COc1ccc(-c2sc3cc(OC)c(OC)cc3c2C#CC2(O)CCCCC2)cc1	none (no result: Calb FLC, SKKanGAS inh)
CCn1c(SCC(=O)Nc2nc(-c3ccc(C)cc3)cs2)nnc1-c1ccccc1	none
CN(C)c1cccc2c(S(=O)(=O)NC(=O)[C@H]3O[C@@H](n4ccc(=O)[nH]c4=O)[C@H](O)[C@@H]3O)cccc12	none (no result: Calb FLC, SKKanGAS inh)
C=CCN1[C@@H](Cc2ccccc2)COc2cc(F)ccc2S1(=O)=O	none (no result: Calb FLC, SKKanGAS inh, ASAP1 inh, ARFGAP1 inh)
COc1ccc(C(=O)NNC(=O)OC(C)(C)C)cc1	none
N#Cc1ccc(-c2cccc3nccn23)cc1	none (no result: Calb FLC, SKKanGAS inh)
FC(F)(F)c1nc(N2CCN(c3ccccc3)CC2)nc2c1CCCCC2	SKKanGAS inh 68
COc1ccc(OC2C(=O)N(Cc3ccc(F)cc3)C2c2ccc(OC)c(OC)c2)cc1 (centres undefined)	none
CC(=O)Nc1nc(NCc2ccccc2Cl)n(-c2ccccc2)n1	none
CC(C)Sc1cc(N2CCCC2)nc(-c2ccccc2)n1	SKKanGAS inh 69
COc1ccc(OC)c(/C=N/n2c(-c3n[nH]c4c3CCC4)n[nH]c2=S)c1	SKKanGAS inh 50.3
COc1ccc(C2C(C(=O)c3cccs3)=C(O)C(=O)N2c2nncs2)cc1 (centres undefined)	Calb FLC 116.2
Cc1ccccc1CNC(=S)OC1CCC12CCC(c1ccccc1)CC2 (centres undefined)	none (no result: Calb FLC, SKKanGAS inh, ASAP1 inh, ARFGAP1 inh)
CN(Cc1ccccc1)S(=O)(=O)c1ccc(NC(=O)C2CCCCC2C(=O)O)cc1 (centres undefined)	none (no result: Calb FLC, SKKanGAS inh)
C=CCN1C(C(=O)OCC)CSCCS1(=O)=O (centres undefined)	none (no result: Calb FLC, SKKanGAS inh)
O=C(NNC(=O)c1ccc(NC(=O)c2ccccc2)cc1)c1ccc(F)cc1	none
COC(=O)CNC(=O)CSc1nc2sc(-c3ccccc3)cc2c(=O)n1-c1ccccc1	none
CCc1ccc(OCC(=O)NNC(=S)NC(=O)C2CCCCC2)c(Br)c1	Calb FLC 83.7, SKKanGAS inh 89.9
CC(Cl)C(=O)N1c2ccccc2CCc2ccccc21 (centres undefined)	none
CC1=C(C(=O)N(C(C)C)C(C)C)CC(CC(=O)NCC2CCCCC2)C(=O)N1Cc1ccc(C(C)(C)C)cc1 (centres undefined)	none (no result: Calb FLC, SKKanGAS inh)
O=C(COc1ccc(Cl)cc1Cl)NNC(=S)NC(=O)c1ccco1	SKKanGAS inh 94.6
COCC#Cc1ccc(CC[C@H]2O[C@H]3CC[C@@H](CO)O[C@H]3C[C@H]2n2cc(C(C)(C)O)nn2)cc1	none (no result: Calb FLC, SKKanGAS inh, ASAP1 inh, ARFGAP1 inh)
O=C(/C=C1\NC2(CCCC2)Cc2ccccc21)C(=O)N/N=C/c1ccccc1O	Calb FLC 95, SKKanGAS inh 96
CC1(C(=O)Nc2cccc(C#N)c2)CCN1C(=O)Cc1ccc(-c2ccccc2)cc1 (centres undefined)	none (no result: Calb FLC, SKKanGAS inh)
CCCCN1CC(COCc2ccccc2)Oc2cccc(Sc3ccc(OC)c(OC)c3)c2S1(=O)=O (centres undefined)	none (no result: Calb FLC, SKKanGAS inh)
COc1cc(NC(=O)c2cc3nc(-c4ccccc4)cc(-c4ccccc4)n3n2)cc(OC)c1OC	SKKanGAS inh 54
COc1ccc(Br)cc1/C=C/c1ccc2cccc(O)c2n1	SKKanGAS inh 100
CCOC(=O)N1CCN(C(=O)C[C@H]2C[C@@]3(C(=O)OC)C(=C[C@H](C(C)C)O[C@@H]3C3CC3)N(Cc3ccco3)C2=O)CC1	none (no result: Calb FLC, SKKanGAS inh, ASAP1 inh, ARFGAP1 inh)
c1ccc(CSc2nnc(-c3cccs3)n2Cc2ccco2)cc1	Calb FLC 121
O=C(Nc1nc2cc3c(cc2s1)OCCO3)c1cccc(N2C(=O)CCC2=O)c1	none
Cc1cc2c(cc1C)-c1c(ssc1=Nc1ccc(S(N)(=O)=O)cc1)C(C)(C)N2	SKKanGAS inh 50.0
CC1CC(=O)c2c(cc3c(-c4c(O)cc(O)c5c(O)c6c(cc45)OC(C)CC6=O)c(O)cc(O)c3c2O)O1 (centres undefined)	SKKanGAS inh 107 (no result: HGIII-sPLA2 inh, ASAP1 inh, ARFGAP1 inh)
Cc1cc(C)c(C)c(OCCCOc2cccc3cccnc23)c1	SKKanGAS inh 61
CCn1c(SCc2ccc(F)cc2)nc2ccccc2c1=O	SKKanGAS inh 51
NS(=O)(=O)c1ccc(NC2=CC(=O)C(=O)c3ccccc32)cc1	none
Cc1ccc(-c2csc3ncn(CC#N)c(=O)c23)cc1C	SKKanGAS inh 52.2
Cc1cc(C(=O)N/N=C/c2ccc([N+](=O)[O-])s2)n[nH]1	SKKanGAS inh 109
